Reference: ChEMBL document CHEMBL3421570, “Combinatorial Libraries As a Tool for the Discovery of Novel, Broad-Spectrum Antibacterial Agents Targeting the ESKAPE Pathogens” (J Med Chem, 2015)
≈ marks a conversion by molar mass, not a printed value. Calls of active or inactive are those of the source. The calls are words filed in the database; no cut-off is given here.

Legend:
[1] = tested on: Staphylococcus aureus; assay: Bactericidal activity against methicillin-resistant Staphylococcus aureus assessed as cell survival recovery at 0.001% measured after drug wash out after 120 mins by time kill assay; type: functional
Method in brief: (§1)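 MRSA from stationary phase was regrown 3 h in TSB and seeded at OD600 0.5. […] After 120 min, cells were centrifuged and washed, serially diluted and plated for CFU. Percent recovery is relative to no-drug controls.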

[2] = tested on: Klebsiella pneumoniae; assay: Bactericidal activity against Klebsiella pneumoniae after 24 hrs; type: functional
[3] = tested on: Enterococcus faecium; assay: Antimicrobial activity against Enterococcus faecium assessed as inhibition of microbial growth at 45 uM after 24 hrs; type: functional, organism-based
Method in brief: (§2)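 Broth microdilution single-concentration read: overnight cultures diluted 1:1000, compound in DMF (≤2.0%) added, 37°C for 24 h, growth inhibition scored visually by lack of turbidity; triplicate. Gram-positives grown in TSB, Gram-negatives in LB.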

[4] = tested on: Acinetobacter baumannii; assay: Bactericidal activity against Acinetobacter baumannii after 24 hrs; type: functional
[5] = tested on: Staphylococcus aureus; assay: Bactericidal activity against Staphylococcus aureus after 24 hrs; type: functional
[6] = Selectivity index, ratio of IC50 for human A549 cells to MIC for Acinetobacter baumannii
[7] = tested on: Enterococcus faecium; assay: Antimicrobial activity against Enterococcus faecium assessed as inhibition of microbial growth after 24 hrs; type: functional
Method in brief: (§3)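 Broth microdilution against multidrug-resistant clinical ESKAPE isolates. Overnight cultures (TSB for Gram-positives, LB for Gram-negatives) diluted 1:1000 in fresh medium, compound in DMF (≤2.0% DMF) added at decreasing concentrations, 37°C.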

[8] = tested on: Acinetobacter baumannii; assay: Antimicrobial activity against Acinetobacter baumannii assessed as inhibition of microbial growth after 24 hrs; type: functional; method in brief: as §3
[9] = tested on: Enterococcus faecium; assay: Bactericidal activity against Enterococcus faecium after 24 hrs; type: functional
[10] = tested on: Klebsiella pneumoniae; assay: Ratio of MIC for Klebsiella pneumoniae measured after 8 cycle passage to MIC for wild type Klebsiella pneumoniae; type: functional
[11] = tested on: Enterobacter cloacae; assay: Antimicrobial activity against Enterobacter cloacae assessed as inhibition of microbial growth at 45 uM after 24 hrs; type: functional, organism-based; method in brief: as §2
[12] = tested on: Pseudomonas aeruginosa; assay: Antibiofilm activity against Pseudomonas aeruginosa incubated for 24 hrs followed by biofilm resuspension in PBS and measured after 24 hrs; type: functional
Method in brief: (§4)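 Biofilms grown 24 h in 96-well plates from overnight cultures standardized to OD600 0.5 in fresh medium (human serum only for S. aureus; TSB for Gram-positives, LB for Gram-negatives). Medium then replaced with fresh medium containing a concentration range above and below MIC, 37°C overnight. After 24 h biofilm resuspended in PBS, serially diluted, plated in duplicate, CFU counted after 24 h at 37°C. Activity relative to untreated; three technical replicates; MBEC50 reported.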

[13] = tested on: Klebsiella pneumoniae; assay: Antimicrobial activity against Klebsiella pneumoniae assessed as inhibition of microbial growth at 45 uM after 24 hrs; type: functional, organism-based; method in brief: as §2
[14] = Cytotoxicity against human A549 cells assessed as cell viability recovery up to 100 uM after 48 hrs by MTT assay; type: cell-based; settings: read-out: Activity
Method in brief: (§5)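 A549 cells grown in F-12K with L-glutamine, 10% FBS, 1% penicillin-streptomycin, seeded at 1.0 × 10^5 ml−1, allowed to adhere 24 h (37°C, 5% CO2), then exposed to compound in 45% w/v (2-hydroxypropyl)-β-cyclodextrin vehicle for 48 h. MTT 4 h, formazan solubilized in DMSO, absorbance 540 nm. Percent recovery versus vehicle-only; IC50 derived; at least three independent experiments.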

[15] = tested on: Klebsiella pneumoniae; assay: Antimicrobial activity against Klebsiella pneumoniae assessed as inhibition of microbial growth after 24 hrs; type: functional; method in brief: as §3
[16] = tested on: Acinetobacter baumannii; assay: Antimicrobial activity against Acinetobacter baumannii assessed as inhibition of microbial growth at 45 uM after 24 hrs; type: functional, organism-based; method in brief: as §2
[17] = tested on: Staphylococcus aureus; assay: Antibiofilm activity against Staphylococcus aureus incubated for 24 hrs followed by biofilm resuspension in PBS and measured after 24 hrs; type: functional; method in brief: as §4
[18] = tested on: Enterobacter cloacae; assay: Antibiofilm activity against Enterobacter cloacae incubated for 24 hrs followed by biofilm resuspension in PBS and measured after 24 hrs; type: functional; method in brief: as §4
[19] = tested on: Enterobacter cloacae; assay: Ratio of MIC for Enterobacter cloacae measured after 8 cycle passage to MIC for wild type Enterobacter cloacae; type: functional
[20] = tested on: Enterobacter cloacae; assay: Induction of spontaneous mutation in Enterobacter cloacae at 2 to 10 MIC; type: functional, organism-based
[21] = tested on: Staphylococcus aureus; assay: Antimicrobial activity against Staphylococcus aureus assessed as inhibition of microbial growth at 45 uM after 24 hrs; type: functional, organism-based; method in brief: as §2
[22] = Selectivity index, ratio of IC50 for human A549 cells to MIC for Pseudomonas aeruginosa
[23] = tested on: Klebsiella pneumoniae; assay: Antimicrobial activity against Klebsiella pneumoniae isolate 1441 assessed as inhibition of microbial growth in presence of 100 uM efflux pump inhibitor reserpine after 24 hrs; type: functional, organism-based
[24] = tested on: Staphylococcus aureus; assay: Bactericidal activity against methicillin-resistant Staphylococcus aureus assessed as cell survival recovery at MIC measured after drug wash out after 120 mins by time kill assay; type: functional; method in brief: as §1
[25] = tested on: Staphylococcus aureus; assay: Antimicrobial activity against Staphylococcus aureus USA300 strain FPR3757 infected in mouse model of lethal peritonitis assessed as mouse survival at 2 uM, im dosed 1 hr post infection and measured after 5 days post infection; type: functional, organism-based
Method in brief: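 Mice, six per group, infected i.p. with 1 × 10^8 CFU ml−1 S. aureus USA300 FPR3757 in PBS with 5% mucin. Compound given i.m. at 2 μM 1 h later; vehicle 45% w/v (2-hydroxypropyl)-β-cyclodextrin in water i.v.; vancomycin i.v. as control. Monitored twice daily for 5 days, pre-moribund animals euthanized. Survival compared by log-rank test.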

[26] = tested on: Acinetobacter baumannii; assay: Ratio of MIC for Acinetobacter baumannii measured after 8 cycle passage to MIC for wild type Acinetobacter baumannii; type: functional
[27] = tested on: Pseudomonas aeruginosa; assay: Antimicrobial activity against Pseudomonas aeruginosa assessed as inhibition of microbial growth at 45 uM after 24 hrs; type: functional, organism-based; method in brief: as §2
[28] = tested on: Enterobacter cloacae; assay: Bactericidal activity against Enterobacter cloacae after 24 hrs; type: functional
[29] = tested on: Pseudomonas aeruginosa; assay: Antimicrobial activity against Pseudomonas aeruginosa assessed as inhibition of microbial growth after 24 hrs; type: functional; method in brief: as §3
[30] = tested on: Enterococcus faecium; assay: Induction of spontaneous mutation in Enterococcus faecium at 2 to 10 MIC; type: functional, organism-based
[31] = tested on: Klebsiella pneumoniae; assay: Induction of spontaneous mutation in Klebsiella pneumoniae at 2 to 10 MIC; type: functional, organism-based
[32] = tested on: Staphylococcus aureus; assay: Ratio of MIC for Staphylococcus aureus measured after 8 cycle passage to MIC for wild type Staphylococcus aureus; type: functional
[33] = tested on: Pseudomonas aeruginosa; assay: Induction of spontaneous mutation in Pseudomonas aeruginosa at 2 to 10 MIC; type: functional, organism-based; settings: 2 to 10 x MIC
[34] = tested on: Staphylococcus aureus; assay: Induction of spontaneous mutation in Staphylococcus aureus at 2 to 10 MIC; type: functional, organism-based
[35] = tested on: Staphylococcus aureus; assay: Antimicrobial activity against Staphylococcus aureus assessed as inhibition of microbial growth after 24 hrs; type: functional; method in brief: as §3
[36] = tested on: Klebsiella pneumoniae; assay: Antibiofilm activity against Klebsiella pneumoniae incubated for 24 hrs followed by biofilm resuspension in PBS and measured after 24 hrs; type: functional; method in brief: as §4
[37] = tested on: A549; assay: Cytotoxicity against human A549 cells after 48 hrs by MTT assay; type: cell-based; settings: A549, 48 h; method in brief: as §5
[38] = tested on: Enterobacter cloacae; assay: Antimicrobial activity against Enterobacter cloacae assessed as inhibition of microbial growth after 24 hrs; type: functional; method in brief: as §3
[39] = Selectivity index, ratio of IC50 for human A549 cells to MIC for Klebsiella pneumoniae
[40] = tested on: Acinetobacter baumannii; assay: Antibiofilm activity against Acinetobacter baumannii incubated for 24 hrs followed by biofilm resuspension in PBS and measured after 24 hrs; type: functional; method in brief: as §4
[41] = Induction of hemolysis in human RBC at 10 uM incubated for 15 mins; type: cell-based, Erythrocyte; settings: red blood cells, read-out: Activity
Method in brief: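 Human RBCs from whole blood, resuspended 20% v/v in HA buffer (NaCl, CaCl2), compound 10 μM, 15 min at 37°C. Centrifuged 5,500 g for 1 min, supernatant OD543 read. Percent hemolysis against DMF vehicle (0%) and 1.0% Triton X-100 (100%); triplicate.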

[42] = Selectivity index, ratio of IC50 for human A549 cells to MIC for Enterobacter cloacae
[43] = Selectivity index, ratio of IC50 for human A549 cells to MIC for Enterococcus faecium
[44] = tested on: Acinetobacter baumannii; assay: Induction of spontaneous mutation in Acinetobacter baumannii at 2 to 10 MIC; type: functional, organism-based
[45] = tested on: Enterococcus faecium; assay: Antibiofilm activity against Enterococcus faecium incubated for 24 hrs followed by biofilm resuspension in PBS and measured after 24 hrs; type: functional; method in brief: as §4
[46] = tested on: Pseudomonas aeruginosa; assay: Bactericidal activity against Pseudomonas aeruginosa after 24 hrs; type: functional
[47] = tested on: Staphylococcus aureus; assay: Effect on bacterial density of methicillin-resistant Staphylococcus aureus at MIC measured over 2 hrs period by time kill assay; type: functional, organism-based
[48] = Selectivity index, ratio of IC50 for human A549 cells to MIC for Staphylococcus aureus
[49] = tested on: Staphylococcus aureus; assay: Bactericidal activity against methicillin-resistant Staphylococcus aureus at MIC measured after drug wash out after 120 mins by time kill assay; type: functional; method in brief: as §1
[50] = Cytotoxicity against human A549 cells assessed as cell viability recovery at 225 uM after 48 hrs by MTT assay; type: cell-based; settings: read-out: Activity; method in brief: as §5

In the case of CC(C)(C)CC(C)(C)c1ccc(OCCOCC[N+](C)(C)Cc2ccccc2)cc1.[Cl-] [BENZETHONIUM CHLORIDE], the Survival [1] is reported as 0%.

For CCCCCCCN1C(=N)N(CCCC[C@H]2CNC(=N)N2CCCCC2CCCCC2)C[C@@H]1CC1CCCCC1, the MBC90 [2] was 4.5 µM (≈ 2.51 µg/mL), the “growth inhibition (GI)” value [3] was “Active” and the MBC90 [4] was 2.8 µM (≈ 1.56 µg/mL). For the same molecule, the MBC90 [5] was 3.9 µM (≈ 2.17 µg/mL), the “Selectivity Index” value [6] was >139 and the MIC [7] was 1.6 µM. For the same molecule, the MIC [8] was 1.6 µM, the MBC90 [9] was 2.9 µM (≈ 1.62 µg/mL) and the Ratio [10] was “<=8”. The “growth inhibition (GI)” value [11] was “Active”, the MBEC50 [12] was 34 µM and the “growth inhibition (GI)” value [13] was “Active”. For the same molecule, the viability at 48 h [14] was > 65%, the MIC [15] was 1.6 µM and the “growth inhibition (GI)” value [16] was “Active”. For the same molecule, the MBEC50 [17] was 7.6 µM, the MBEC50 [18] was 13 µM and the Ratio [19] was “<=8”. For the same molecule, the Activity [20] was “inactive”, the “growth inhibition (GI)” value [21] was “Active” and the “Selectivity Index” value [22] was >139. For the same molecule, the “growth inhibition (GI)” value [23] was “Active”, the Survival [24] was 0.2% and the Activity [25] was “Active”. For the same molecule, the Ratio [26] was “<=8”, the “growth inhibition (GI)” value [27] was “Active” and the MBC90 [28] was 9.6 µM (≈ 5.35 µg/mL). The MIC [29] was 1.6 µM, the Activity [30] was “inactive” and the Activity [31] was “inactive”. For the same molecule, the Ratio [32] was 16, the Activity [33] was “inactive” and the Activity [34] was “inactive”. The MIC [35] was 1.6 µM, the MBEC50 [36] was 6.3 µM and the IC50 [37] was > 225 µM. The MIC [38] was 1.6 µM, the “Selectivity Index” value [39] was >139 and the MBEC50 [40] was 14 µM. For the same molecule, the hemolysis at 0.25 h, 10 µM [41] was 0.34%, the “Selectivity Index” value [42] was >139 and the “Selectivity Index” value [43] was >139. The Activity [44] was “inactive”, the MBEC50 [45] was 28 µM and the MBC90 [46] was 4 µM (≈ 2.23 µg/mL). For the same molecule, the Activity [47] was “inactive”, the “Selectivity Index” value [48] was >139 and the “fold change (FC)” value [49] was 2.5. For the same molecule, the viability at 48 h, 225 µM [50] was > 50%.
